According to ChEMBL document CHEMBL3091336, “Analogs of the Allosteric Heat Shock Protein 70 (Hsp70) Inhibitor, MKT-077, as Anti-Cancer Agents” (ACS Med Chem Lett, 2013):
pEC50, pKd: −log10 of the molar value. Active and inactive are the calls of the source. The rule behind the calls is not given here.

Tests used:
[1] = Half life in mouse liver microsomes at 1 uM incubated for 15 mins prior to beta-NADPH addition by LC-MS/MS analysis; assay type: ADME, Microsome; details: for half-life at 1 µM: liver microsomes; for t1/2: microsomes, 0.25 h, 1 µM
Method in brief: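 Compounds at 1 μM incubated with mouse liver microsomes. Degradation followed by LC–MS and reported as half-life.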

[2] = test system: MEF; test: Cytotoxicity against C57BL/6 mouse MEF assessed as growth inhibition after 72 hrs by MTT assay; assay type: cell-based; details: C57BL/6, MEF
Method in brief: (§1)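 Antiproliferative activity measured by MTT assay. EC50 is the average of triplicate experiments, with error as SEM.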

[3] = test system: MCF7; test: Cytotoxicity against human MCF7 cells assessed as growth inhibition after 72 hrs by MTT assay; assay type: functional, cell-based; details: MCF7, 72 h; method in brief: as §1
[4] = test system: MDA-MB-231; test: Cytotoxicity against human MDA-MB-231 cells assessed as growth inhibition after 72 hrs by MTT assay; assay type: functional, cell-based; details: MDA-MB-231, 72 h; method in brief: as §1
[5] = Binding affinity to [1H-15N]-DnaK (1 to 388) nucleotide binding domain (unknown origin) at 200 uM by NMR analysis
[6] = test system: MCF7; test: Induction of autophagic flux in human MCF7 cells assessed as decrease in p62 monomer level at 5 to 10 uM after 24 hrs; assay type: functional, cell-based
[7] = test system: MCF7; test: Induction of autophagic flux in human MCF7 cells assessed as increase in p62 oligomerization at 5 to 10 uM after 24 hrs; assay type: functional, cell-based
[8] = test system: MDA-MB-231; test: Induction of autophagic flux in human MDA-MB-231 cells assessed as increase in p62 oligomerization at 5 to 10 uM after 24 hrs; assay type: functional, cell-based
[9] = test system: MDA-MB-231; test: Induction of apoptosis in human MDA-MB-231 cells assessed as PARP cleavage at 10 uM after 48 hrs; assay type: functional, cell-based
Method in brief: (§2)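 MDA-MB-231 cells treated for 48 h. Cleavage of caspase 3 and PARP detected by Western blot. Representative of duplicate experiments.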

[10] = test system: MDA-MB-231; test: Induction of apoptosis in human MDA-MB-231 cells assessed as caspase-3 cleavage at 10 uM after 48 hrs; assay type: functional, cell-based; method in brief: as §2
[11] = test system: MDA-MB-231; test: Induction of autophagic flux in human MDA-MB-231 cells assessed as decrease in p62 monomer level at 5 to 10 uM after 24 hrs; assay type: functional, cell-based
[12] = target: Heat shock cognate 71 kDa protein (Homo sapiens, UniProt P11142); test: Binding affinity to human HSC70 after 3 hrs by ELISA
Heat shock cognate 71 kDa protein, sequence (P11142 whole entry): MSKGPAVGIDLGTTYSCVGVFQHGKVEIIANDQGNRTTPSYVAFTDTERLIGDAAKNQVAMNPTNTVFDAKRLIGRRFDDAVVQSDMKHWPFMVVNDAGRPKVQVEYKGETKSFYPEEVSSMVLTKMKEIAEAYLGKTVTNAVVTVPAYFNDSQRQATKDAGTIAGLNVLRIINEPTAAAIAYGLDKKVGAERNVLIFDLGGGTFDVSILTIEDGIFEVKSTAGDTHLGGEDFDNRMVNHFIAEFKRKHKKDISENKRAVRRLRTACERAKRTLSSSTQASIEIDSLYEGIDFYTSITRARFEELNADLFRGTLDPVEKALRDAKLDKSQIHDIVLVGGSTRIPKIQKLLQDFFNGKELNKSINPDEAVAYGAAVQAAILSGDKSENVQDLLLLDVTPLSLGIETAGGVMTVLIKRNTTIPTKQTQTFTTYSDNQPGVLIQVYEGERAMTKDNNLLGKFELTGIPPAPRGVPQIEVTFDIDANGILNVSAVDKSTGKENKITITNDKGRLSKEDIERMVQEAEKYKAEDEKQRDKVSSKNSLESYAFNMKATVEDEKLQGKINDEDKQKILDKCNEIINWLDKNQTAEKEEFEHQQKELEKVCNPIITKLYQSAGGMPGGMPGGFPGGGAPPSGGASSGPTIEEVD

[13] = Drug metabolism in mouse liver microsomes assessed as compound life time; assay type: ADME, Microsome
Method in brief: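 Compounds at 1 μM incubated with liver microsomes from C57BL/6 mice; disappearance of parent compound followed by LC–MS and reported as microsomal lifetime (t1/2, min).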

## CCn1c(=O)/c(=C2\Sc3cc(OC)ccc3N2C)s/c1=C\c1cccc[n+]1C.[Cl-]
[1]
  half-life at 1 µM: 10 min
[2]
  pEC50: < 4.30
[3]
  pEC50: 4.96
[4]
  pEC50: 5.40

## CCn1c(=O)/c(=C2\Sc3cc(Cl)ccc3N2C)s/c1=C\c1scc[n+]1Cc1ccccc1.[Cl-]
[5]
  Activity: Active
[6]
  Activity: Active
[7]
  Activity: Active
[8]
  Activity: Active
[9]
  Activity: Active
[10]
  Activity: Active
[1]
  t1/2: 37 min
[2]
  pEC50: 4.62
[3]
  pEC50: 6.15
[4]
  pEC50: 6.40
[11]
  Activity: Active

## CCn1c(=O)/c(=C2\Sc3ccc(OC)cc3N2C)s/c1=C\c1cccc[n+]1C.[Cl-]
[1]
  t1/2: ND(Insoluble)
[2]
  pEC50: < 4.30
[3]
  pEC50: 4.85
[4]
  pEC50: 5.55

## CCn1c(=O)/c(=C2\Sc3ccccc3N2C)s/c1=C\c1scc[n+]1Cc1ccccc1.[Cl-]
[1]
  t1/2: ND(Insoluble)
[2]
  pEC50: 5.17
[3]
  pEC50: 6.22
[4]
  pEC50: 6.30

## CCn1c(=O)/c(=C2\Sc3ccccc3N2C)s/c1=C\c1cccc[n+]1CCCCCCNC(=O)CCCC[C@@H]1SC[C@@H]2NC(=O)N[C@@H]21
[12]
  pKd: 5.70

## CCn1c(=O)/c(=C2\Sc3c(F)cccc3N2C)s/c1=C\c1cccc[n+]1C.[Cl-]
[1]
  t1/2: 16 min
[2]
  pEC50: < 4.30
[3]
  pEC50: 5.07
[4]
  pEC50: 5.21

## CCn1c(=O)/c(=C2\Sc3ccc(OC)cc3N2C)s/c1=C\c1cccc[n+]1CCCCCCNC(=O)CCCC[C@@H]1SC[C@@H]2NC(=O)N[C@@H]21
[12]
  pKd: 6.05

## CCn1c(=O)/c(=C2\Sc3cc(F)ccc3N2C)s/c1=C\c1cccc[n+]1CC.[Cl-]
[1]
  t1/2: ND(Insoluble)
[2]
  pEC50: < 4.52
[3]
  pEC50: 6.05
[4]
  pEC50: 5.08

## CCn1c(=O)/c(=C2\Sc3ccc(F)cc3N2C)s/c1=C\c1cccc[n+]1CC.[Cl-]
[1]
  t1/2: ND(Insoluble)
[2]
  pEC50: < 4.52
[3]
  pEC50: 5.62
[4]
  pEC50: 4.89

## CN1/C(=c2\s/c(=C\c3cccc[n+]3C)n(Cc3ccccc3)c2=O)Sc2ccccc21.[Cl-]
[1]
  t1/2: ND(Insoluble)
[2]
  pEC50: < 4.30
[3]
  pEC50: 5.54
[4]
  pEC50: 5.74

## CCn1c(=O)/c(=C2\Sc3cccc(Cl)c3N2C)s/c1=C\c1scc[n+]1Cc1ccccc1.[Cl-]
[1]
  half-life at 1 µM: 8.8 min
[2]
  pEC50: 5.15
[3]
  pEC50: 6.10
[4]
  pEC50: 6.40

## CCn1c(=O)/c(=C2\Sc3ccccc3N2C)s/c1=C\c1cccc[n+]1C.[Cl-]
[1]
  half-life at 1 µM: < 5 min
[2]
  pEC50: < 4.30
[3]
  pEC50: 5.28
[4]
  pEC50: 5.70

## CCn1c(=O)/c(=C2\Sc3ccccc3N2C)s/c1=C\c1cc[n+](C)cc1.[Cl-]
[1]
  t1/2: ND(Insoluble)
[2]
  pEC50: < 4.30
[3]
  pEC50: 4.72
[4]
  pEC50: 5.77

## CCn1c(=O)/c(=C2\Sc3ccccc3N2C)s/c1=C\c1cccc[n+]1CCO.[Cl-]
[1]
  t1/2: ND(Insoluble)
[2]
  pEC50: < 4.30
[3]
  pEC50: 5.16
[4]
  pEC50: 4.62

## CCn1c(=O)/c(=C2\Sc3c(Cl)cccc3N2C)s/c1=C\c1scc[n+]1Cc1ccccc1.[Cl-]
[1]
  t1/2: ND(Insoluble)
[2]
  pEC50: < 4.52
[3]
  pEC50: 6.00
[4]
  pEC50: 6.30

## CCn1c(=O)/c(=C2\Sc3cc(OC)ccc3N2C)s/c1=C\c1cccc[n+]1CCCCCCNC(=O)CCCC[C@@H]1SC[C@@H]2NC(=O)N[C@@H]21
[12]
  pKd: 5.27

## CCn1c(=O)/c(=C2\Sc3ccccc3N2C)s/c1=C\c1scc[n+]1CC.[Cl-]
[1]
  t1/2: ND(Insoluble)
[2]
  pEC50: < 4.52
[3]
  pEC50: 6.10
[4]
  pEC50: 5.66

## CCn1c(=O)/c(=C2\Sc3ccccc3N2C)s/c1=C\c1scc[n+]1C.[Cl-]
[1]
  t1/2: ND(Insoluble)
[2]
  pEC50: < 4.30
[3]
  pEC50: 6.15
[4]
  pEC50: 5.29

## C=CCn1c(=O)/c(=C2\Sc3ccccc3N2C)s/c1=C\c1cccc[n+]1C.[Cl-]
[1]
  t1/2: ND(Insoluble)
[2]
  pEC50: < 4.30
[3]
  pEC50: 5.08
[4]
  pEC50: 5.44

## CCn1c(=O)/c(=C2\Sc3ccc(C(F)(F)F)cc3N2C)s/c1=C\c1cccc[n+]1C.[Cl-]
[1]
  t1/2: ND(Insoluble)
[2]
  pEC50: < 4.30
[3]
  pEC50: < 4.52
[4]
  pEC50: 4.68

## CCn1c(=O)/c(=C2\Sc3ccc(F)cc3N2C)s/c1=C\c1cccc[n+]1CCCCCCNC(=O)CCCC[C@@H]1SC[C@@H]2NC(=O)N[C@@H]21
[12]
  pKd: 5.64

## CCn1c(=O)/c(=C2\Sc3ccc(Cl)cc3N2C)s/c1=C\c1cccc[n+]1CCCCCCNC(=O)CCCC[C@@H]1SC[C@@H]2NC(=O)N[C@@H]21
[12]
  pKd: 5.40

## CCn1c(=O)/c(=C2\Sc3cc(Cl)ccc3N2C)s/c1=C\c1cccc[n+]1CCCCCCNC(=O)CCCC[C@@H]1SC[C@@H]2NC(=O)N[C@@H]21
[12]
  pKd: 5.77

## CCn1c(=O)/c(=C2\Sc3c(Cl)cccc3N2C)s/c1=C\c1cccc[n+]1CCCCCCNC(=O)CCCC[C@@H]1SC[C@@H]2NC(=O)N[C@@H]21
[12]
  pKd: 5.59

## CCn1c(=O)/c(=C2\Sc3ccccc3N2C)s/c1=C\c1nccc[n+]1C.[Cl-]
[1]
  t1/2: ND(Insoluble)
[2]
  pEC50: < 4.30
[3]
  pEC50: 5.04
[4]
  pEC50: 5.24

## CCn1c(=O)/c(=C2\Sc3ccccc3N2C)s/c1=C\c1cccc[n+]1CC.[Cl-]
[13]
  Time: 4.4 min
[1]
  half-life at 1 µM: < 5 min
[2]
  pEC50: < 4.30
[3]
  pEC50: 5.66
[4]
  pEC50: 5.85

## CCn1c(=O)/c(=C2\Sc3ccccc3N2C)s/c1=C\c1cccc[n+]1Cc1ccccc1.[Cl-]
[1]
  t1/2: ND(Insoluble)
[2]
  pEC50: < 4.30
[3]
  pEC50: 5.82
[4]
  pEC50: 6.00

## CCn1c(=O)/c(=C2\Sc3ccc(Cl)cc3N2C)s/c1=C\c1cccc[n+]1C.[Cl-]
[1]
  t1/2: ND(Insoluble)
[2]
  pEC50: < 4.30
[3]
  pEC50: 4.55
[4]
  pEC50: 5.34

## CCn1c(=O)/c(=C2\Sc3ccc(F)cc3N2C)s/c1=C\c1cccc[n+]1C.[Cl-]
[1]
  t1/2: 23 min
[2]
  pEC50: < 4.30
[3]
  pEC50: 4.74
[4]
  pEC50: 5.11

## CCn1c(=O)/c(=C2\Sc3cc(F)ccc3N2C)s/c1=C\c1cccc[n+]1C.[Cl-]
[1]
  t1/2: 7.7 min
[2]
  pEC50: < 4.30
[3]
  pEC50: 5.21
[4]
  pEC50: 5.25

## CCn1c(=O)/c(=C2\Sc3cc(F)ccc3N2C)s/c1=C\c1cccc[n+]1CCCCCCNC(=O)CCCC[C@@H]1SC[C@@H]2NC(=O)N[C@@H]21
[12]
  pKd: 5.82

## CCn1c(=O)/c(=C2\Sc3cccc(Cl)c3N2C)s/c1=C\c1cccc[n+]1C.[Cl-]
[1]
  t1/2: ND(Insoluble)
[2]
  pEC50: < 4.30
[3]
  pEC50: 5.11
[4]
  pEC50: 5.36

## CCC[n+]1ccccc1/C=c1\s/c(=C2/Sc3ccccc3N2C)c(=O)n1CC.[Cl-]
[1]
  t1/2: ND(Insoluble)
[2]
  pEC50: < 4.30
[3]
  pEC50: 5.55
[4]
  pEC50: 5.80

## CCn1c(=O)/c(=C2\Sc3cc(C(F)(F)F)ccc3N2C)s/c1=C\c1cccc[n+]1C.[Cl-]
[1]
  t1/2: ND(Insoluble)
[2]
  pEC50: < 4.30
[3]
  pEC50: < 4.52
[4]
  pEC50: 4.72

## CCn1c(=O)/c(=C2\Sc3c(Cl)cccc3N2C)s/c1=C\c1cccc[n+]1C.[Cl-]
[1]
  t1/2: ND(Insoluble)
[2]
  pEC50: < 4.30
[3]
  pEC50: 5.28
[4]
  pEC50: 5.39

## CCn1c(=O)/c(=C2\Sc3c(F)cccc3N2C)s/c1=C\c1cccc[n+]1CC.[Cl-]
[1]
  t1/2: ND(Insoluble)
[2]
  pEC50: 4.57
[3]
  pEC50: 6.10
[4]
  pEC50: 5.55

## CCn1c(=O)/c(=C2\Sc3cc(Cl)ccc3N2C)s/c1=C\c1cccc[n+]1C.[Cl-]
[1]
  half-life at 1 µM: 8.2 min
[2]
  pEC50: < 4.30
[3]
  pEC50: 5.02
[4]
  pEC50: 5.08

## CCn1c(=O)/c(=C2\Sc3cccc(F)c3N2C)s/c1=C\c1cccc[n+]1C.[Cl-]
[1]
  t1/2: 15 min
[2]
  pEC50: < 4.30
[3]
  pEC50: 5.66
[4]
  pEC50: 5.40

## CCn1c(=O)/c(=C2\Sc3ccc(Cl)cc3N2C)s/c1=C\c1scc[n+]1Cc1ccccc1.[Cl-]
[1]
  t1/2: ND(Insoluble)
[2]
  pEC50: < 4.52
[3]
  pEC50: 6.10
[4]
  pEC50: 6.22

## CCn1c(=O)/c(=C2\Sc3cc(C(F)(F)F)ccc3N2C)s/c1=C\c1cccc[n+]1CCCCCCNC(=O)CCCC[C@@H]1SC[C@@H]2NC(=O)N[C@@H]21
[12]
  pKd: 6.00

## CCn1c(=O)/c(=C2\Sc3c(F)cccc3N2C)s/c1=C\c1cccc[n+]1CCCCCCNC(=O)CCCC[C@@H]1SC[C@@H]2NC(=O)N[C@@H]21
[12]
  pKd: 5.72

## CCn1c(=O)/c(=C2\Sc3cccc(F)c3N2C)s/c1=C\c1cccc[n+]1CC.[Cl-]
[1]
  t1/2: ND(Insoluble)
[2]
  pEC50: < 4.52
[3]
  pEC50: 6.00
[4]
  pEC50: 5.42
